Screening data as filed in PubChem.
Statin myotox sup: protects C2C12 myotubes from simvastatin toxicity. ATP luminescence, 48 h; scaled: DMSO 0, geranylgeraniol control 100. rescue of ATP level, % at 7.49 µM. 330,000 tested, 0.78% active. AID 602340;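 active means mean ATP rescue above about 67%, or every replicate alone reaching that limit, limit read from the data, passing the limit was not always enough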;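 further: myotubes were challenged with 10 µM simvastatin during compound exposure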
E-sel inducer: E-selectin induction on HUVECs. activation, % at 7.58 µM. HUVEC E-selectin immunofluorescence imaging; normalized: neutral wells 0, TNF-alpha wells 100. P16581. 260,000 tested, 0.37% active. AID 686992;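 active means mean E-selectin-positive cell signal at least 10% of the positive control, reached in at least 60% of replicates, without over 20% cell loss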
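Read-out basis: % PE-positive cells; Test system: HUVEC primary endothelial cells; Technique: immunofluorescence imaging; Dosing: single-point compound dose.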
FGF22 binding: FGF22 (human) thermal shift binding | Q9HCT0 | AID 651658 | activity (Tm shift, normalised), % at 9.99 µM | 340,000 tested, 1.5% active | recombinant FGF22 thermal shift, SYPRO orange fluorescence; percent of sucrose octasulfate shift, DMSO zero;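 active means mean Tm shift, scaled 0 neutral to 100 positive control, at about 1.3% or above, every replicate too, limit read from the data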
Target sequence (Q9HCT0 whole entry, looked up): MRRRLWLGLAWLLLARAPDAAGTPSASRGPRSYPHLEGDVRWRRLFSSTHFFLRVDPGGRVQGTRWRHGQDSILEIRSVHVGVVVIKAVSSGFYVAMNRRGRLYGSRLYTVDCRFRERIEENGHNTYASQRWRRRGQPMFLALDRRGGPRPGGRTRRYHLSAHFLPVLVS
SIRT5 inh: blocks human SIRT5 desuccinylation of peptide; Q9NXA8; Purified SirT5, succinyl-peptide AMC, trypsin-coupled fluorescence; inhibition, % at 15 µM; 330,000 tested, 1.1% active; in the data active means inhibition above about 15%
Target sequence (Q9NXA8 whole entry, looked up): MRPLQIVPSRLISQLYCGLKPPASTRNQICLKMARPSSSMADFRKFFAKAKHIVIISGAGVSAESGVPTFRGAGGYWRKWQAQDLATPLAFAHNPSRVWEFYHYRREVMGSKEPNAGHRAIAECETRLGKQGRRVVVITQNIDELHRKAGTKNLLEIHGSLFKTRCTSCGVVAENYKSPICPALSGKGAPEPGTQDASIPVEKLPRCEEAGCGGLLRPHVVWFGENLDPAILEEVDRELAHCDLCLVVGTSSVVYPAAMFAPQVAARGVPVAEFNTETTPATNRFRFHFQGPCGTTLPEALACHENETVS
FN deposit inh: fibronectin deposition inhibition; AH1F fibroblasts, Alexa488-fibronectin deposition fluorescence, overnight; inhibition, % at 12.6 µM; 350,000 tested, 0.086% active;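 active means mean inhibition across replicates of 30% or more, regardless of how many single replicates reach that level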
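test system = AH1F fibroblasts assembling fluorescent fibronectin matrix | quantity = 10000 AH1F cells per well | buffer or medium = DMEM plus 2% serum, read in PBS | doses = single dose, pinned | incubation = 1 h cell attachment, overnight exposure to compound and label | detection = fluorescence at 485 nm excitation, 525 nm emission | read-out basis = inhibition from reduced deposited-fibronectin fluorescence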
Ecoli rRNA inh: selective bacterial rRNA inhibition in E. coli; AID 720706; 350,000 tested, 1.6% active; E. coli WT GFP vs humanized-ribosome RFP mutants, fluorescence, 24 h; active compounds read low; DMSO median 0, no signal -100; GFP signal change (wild-type ribosome), % (test concentration not listed);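 active means significant combined selectivity score with lowered wild-type GFP, culture density cut under 30%, mutant RFP and density less affected; inactive means any of these conditions unmet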
Large screens that a line does not name were inactive; ! = a repeat was not active. This is a sample that favours compounds with a hit; in the whole collection about 4% have one here.

Cc1ccc(C(=O)Nc2nc(C)c(C(=O)Nc3ccc4c(c3)CCC4)s2)cc1	Ecoli rRNA inh -29.9
CCOC(=O)C1=CN(Cc2cccc(Br)c2)S(=O)(=O)N(C)C1C (stereo not given)	SIRT5 inh 42 (no result: FN deposit inh)
CC1CCCCN1C(=O)Nc1cccc(C(F)(F)F)c1 (stereo not given)	none (no result: Statin myotox sup, E-sel inducer)
Cc1noc(C)c1NC(=O)N(C)C[C@@H]1Oc2ncc(Br)cc2C(=O)N([C@@H](C)CO)C[C@H]1C	SIRT5 inh 30!
C[C@H](CO)N1C[C@H](C)[C@@H](CN(C)C(=O)Nc2cccc3ccccc23)OCCCC[C@H](C)Oc2ccc(NC(=O)Nc3ccc4c(c3)OCO4)cc2C1=O	Statin myotox sup inconclusive, FGF22 binding 1.7 (no result: FN deposit inh)
O=C(O)c1ccc(NS(=O)(=O)c2ccc3c(c2)C2C=CCC2C(c2ccccc2F)N3)cc1 (stereo not given)	SIRT5 inh 51 (no result: Statin myotox sup, E-sel inducer, FGF22 binding)
CN1\C(=C/C=C/C=C/C=[N+](C)C)C(C)(C)c2ccccc21	E-sel inducer 188 (no result: Statin myotox sup)
Cc1ccc(S(=O)(=O)Nc2ccc3c(c2)C(=O)N([C@@H](C)CO)C[C@H](C)[C@H](CN(C)S(=O)(=O)c2cn(C)cn2)OCCCC[C@@H](C)O3)cc1	none (no result: Statin myotox sup)
CN1C(=O)c2cc(NC(=O)C3CCCCC3)ccc2OC[C@H]2O[C@@H](CC(=O)NCCc3ccncc3)CC[C@@H]21	none
C[C@H](CO)N1C[C@H](C)[C@H](CN(C)C(=O)c2cccc(F)c2)Oc2ncc(-c3ccccc3)cc2C1=O	FN deposit inh 34 (no result: FGF22 binding, SIRT5 inh)
CC(C)(C)N1CC(C(=O)Nc2ccc(S(N)(=O)=O)cc2)CC1=O (stereo not given)	none
CCOC(=O)C1(CC2CCCCO2)CCN(Cc2nc(C(C)C)cs2)CC1 (stereo not given)	Ecoli rRNA inh -29.4 (no result: Statin myotox sup)
CCOC(=O)/C(N=Nc1c(C)n(C)n(-c2ccccc2)c1=O)=C(/O)c1ccccc1	FGF22 binding 43.3 (no result: Statin myotox sup)
CCCC(=O)Nc1nc(C)c(-c2csc(Nc3cc(OC)ccc3OC)n2)s1	none (no result: SIRT5 inh)
COc1ccc(S(=O)(=O)Nc2ccc3c(c2)C(=O)N([C@H](C)CO)C[C@@H](C)[C@@H](CN(C)Cc2ccc4c(c2)OCO4)OCCCC[C@H](C)O3)cc1	none
CCCN1C[C@@H](C)[C@H](OC)CN(C)C(=O)c2ccc(NC(=O)c3cccc(OC)c3)cc2OC[C@@H]1C	none (no result: Statin myotox sup)
Fc1cccc(NC(=S)N2CCCC2)c1	SIRT5 inh 15 (no result: Statin myotox sup, E-sel inducer, FN deposit inh)
NC(=O)C1CCN(c2nc(-c3ccccc3-c3ccccc3)cs2)CC1	E-sel inducer 139 (no result: SIRT5 inh)
C[C@@H]1CN([C@@H](C)CO)C(=O)Cc2cc(NC(=O)c3ccncc3)ccc2O[C@@H]1CN(C)S(C)(=O)=O	E-sel inducer 37 (no result: FN deposit inh)
CCCNC(=O)C[C@H]1CC[C@@H]2[C@@H](COc3ccc(NC(=O)COC)cc3C(=O)N2C)O1	none (no result: SIRT5 inh)
N#Cc1ccc(-c2csc(NC3=NCCCCC3)n2)cc1	E-sel inducer 44.2 (no result: Statin myotox sup)
O=C(NCc1ccc(F)cc1)c1ccccc1OCc1ccccc1	Ecoli rRNA inh -38 (no result: E-sel inducer)
CCOC(=O)Cc1csc(NC(=O)CCc2ccccc2)n1	none (no result: E-sel inducer)
Cc1cc(C)n2nc(C(=O)Nc3ccc(S(=O)(=O)N4CCCC4)cc3)nc2n1	none
CC(=O)N(C)C[C@H]1Oc2ccc(NC(=O)NC(C)C)cc2CC(=O)N(C)C[C@H]1C	none (no result: Statin myotox sup, E-sel inducer, FGF22 binding, SIRT5 inh)
Cc1ccccc1OCC(=O)Nc1cnn(CCCC(=O)O)c1	SIRT5 inh 17
C[C@@H]1CCCCO[C@H](CN(C)S(=O)(=O)c2cccs2)[C@H](C)CN([C@H](C)CO)C(=O)c2cc(NC(=O)Cc3ccccc3)ccc2O1	none (no result: Statin myotox sup, SIRT5 inh, FN deposit inh)
COc1ccc2c3c([nH]c2c1)[C@@H](CO)N(C(=O)CN(C)C)CC31CCN(Cc2ccccc2)CC1	none (no result: Statin myotox sup, E-sel inducer, FGF22 binding, SIRT5 inh, FN deposit inh)
O=C(Nc1ccccc1Cl)NC1(C(=O)N2CCCC2)CCCCC1	none (no result: E-sel inducer, FGF22 binding, SIRT5 inh, FN deposit inh, Ecoli rRNA inh)
C[C@@H]1CCCCO[C@H](CN(C)C(=O)Nc2ccc(C(F)(F)F)cc2)[C@@H](C)CN([C@H](C)CO)C(=O)c2cc(NC(=O)CCC(F)(F)F)ccc2O1	none (no result: Statin myotox sup, FN deposit inh)
CCCCn1c(N)c(S(=O)(=O)c2ccc(C)cc2)c2nc3ccccc3nc21	none (no result: Statin myotox sup)
Cc1ccc(S(=O)(=O)N2[C@@H](c3ccc(C(C)(C)C)cc3)C(C(=O)O)=CC[C@H]2c2ccc(Cl)c(Cl)c2)cc1	SIRT5 inh 16 (no result: FN deposit inh)
O=C(c1ccco1)N1CCN(Cc2nc(Cc3ccccc3)no2)CC1	none (no result: Statin myotox sup)
